One data set addresses Protease (Human immunodeficiency virus 1, UniProt Q9YQ12). Nature of the data set: Inhibition of HIV1 protease expressed in Escherichia coli.
Data set [1] relates to Human immunodeficiency virus 1. The data set is described as follows: Antiviral activity against HIV1 in MT4 cells by XTT assay. The data set is classed as functional, organism-based. To be noted: Human immunodeficiency virus 1, MT4. On the technique in general: Formazan colour is commonly taken as a measure of viable cells.
Data set [2] is described as follows: Cytotoxicity against human MT4 cells. The data set is classed as cell-based.
The nature of data set [3]: Permeability from apical to basolateral side of human Caco-2 cell membrane. It is filed as ADME, cell-based. Background: Passage across Caco-2 layers is used to estimate intestinal permeability.
Data set [4] in a line: Metabolic stability in human liver microsomes after 30 mins. It is filed as ADME, Microsome. To be noted: read-out: Stability. A digest of the protocol: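 Test compound incubated with human liver microsomes for 30 min at 37 °C. Read-out is percent parent compound remaining.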
(In general: Liver microsomes are vesicles of endoplasmic reticulum, rich in cytochrome P450 enzymes.)

Where only a bound is given, the exact number is not on record here.

Protease, sequence (Q9YQ12 whole entry): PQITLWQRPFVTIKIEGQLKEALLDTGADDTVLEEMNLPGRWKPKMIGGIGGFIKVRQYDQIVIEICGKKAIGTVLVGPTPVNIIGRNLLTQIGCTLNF

As usually defined, the Ki is the dissociation constant of the complex between target and ligand, obtained from inhibition or displacement. A word on the EC50: it is the concentration at which the effect is half-maximal. A higher EC50 goes with lower potency in that assay. One may read the CC50 as the concentration that lowers cell viability or growth by half. High values mean better tolerance by the cells, low ones harm at low concentration. At Protease, `COC(=O)N[C@H](C(=O)NN(CCC[C@@](O)(Cc1ccccc1)C(=O)N[C@H]1c2ccccc2C[C@H]1O)Cc1ccc(CN2CCOCC2)cc1)C(C)(C)C` gave a Ki of 11 nM. Further, the 50% effective concentration (EC50) in data set [1] amounted to 880 nM. Also, in data set [2], the 50% cytotoxic concentration (CC50) was > 10 µM.
Take `COC(=O)N[C@H](C(=O)NN(Cc1ccc(-c2cccnc2)cc1)C[C@](O)(Cc1ccccc1)C(=O)N[C@H]1c2ccccc2C[C@H]1O)C(C)(C)C`: in data set [1], a half-maximal effect (EC50) was put at 180 nM. In addition, in data set [2], the 50% cytotoxic concentration (CC50) is > 10 µM.
As to `COC(=O)N[C@H](C(=O)NN(Cc1ccc(Br)cc1)C(=O)CC[C@@](O)(Cc1ccccc1)C(=O)N[C@H]1c2ccccc2C[C@H]1O)C(C)(C)C`, the concentration for a half-maximal effect (EC50) in data set [1] is > 10000 nM. The 50% cytotoxic concentration (CC50) in data set [2] was > 10 µM.
Regarding `COC(=O)N[C@H](C(=O)NN(CCC[C@@](O)(Cc1ccccc1)C(=O)N[C@H]1c2ccccc2C[C@H]1O)Cc1ccc(-c2nc(C(C)(C)C)cs2)cc1)C(C)(C)C`, at Protease, affinity was put at a Ki of 24 nM. Also, the half-maximal effective concentration (EC50) in data set [1] stood at 1000 nM. Also, the 50% cytotoxic concentration (CC50) in data set [2] was > 10 µM.
A word on the Papp A→B: it is how fast a substance crosses the layer from the apical side. `COC(=O)N[C@H](C(=O)NN(CCC[C@@](O)(Cc1ccccc1)C(=O)N[C@H]1c2ccccc2C[C@H]1O)Cc1ccc(-c2cccnc2)cc1)C(C)(C)C`: affinity at Protease was put at a Ki of 3.6 nM. In addition, in data set [1], the concentration giving a half-maximal response (EC50) came to 190 nM. In data set [2], the CC50 is > 10 µM. In data set [3], the apical-to-basolateral permeability (Papp A→B) is < 20 ×10⁻⁶ cm/s. Besides, the remaining at 0.5 h in data set [4] worked out at 94%.
Molecule `COC(=O)N[C@H](C(=O)NN(CCC[C@@](O)(Cc1ccccc1)C(=O)N[C@H]1c2ccccc2C[C@H]1O)Cc1ccc(-c2ccccc2)cc1)C(C)(C)C` came in with an inhibition constant Ki at Protease of 7.3 nM. Moreover, a half-maximal effect in data set [1] (EC50) was put at 780 nM. In data set [2], this molecule gave a half-maximal cytotoxic concentration (CC50) of 7.5 µM. For the same molecule, in data set [3], the apparent permeability from apical to basolateral (Papp A→B) was > 20 ×10⁻⁶ cm/s.
Take `COC(=O)N[C@H](C(=O)NN(CCC[C@](O)(Cc1ccccc1)C(=O)N[C@H]1c2ccccc2C[C@H]1O)Cc1ccc(Br)cc1)C(C)(C)C`: the inhibitory constant (Ki) at Protease worked out at 420 nM. For the same molecule, the EC50 in data set [1] is > 10000 nM. Further, the 50% cytotoxic concentration (CC50) in data set [2] was > 10 µM. Further, the apical-to-basolateral permeability (Papp A→B) in data set [3] was > 20 ×10⁻⁶ cm/s.
For `COC(=O)N[C@H](C(=O)NN(Cc1ccc(Br)cc1)C[C@](O)(Cc1ccccc1)C(=O)N[C@H]1c2ccccc2C[C@H]1O)C(C)(C)C`, the midpoint of the response in data set [1], the EC50, lay at 1100 nM.
As to `COC(=O)N[C@H](C(=O)NN(CCC[C@@](O)(Cc1ccccc1)C(=O)N[C@H]1c2ccccc2C[C@H]1O)Cc1ccc(OCc2cnc(Cl)s2)cc1)C(C)(C)C`, in data set [1], the EC50 worked out at 600 nM. The CC50 in data set [2] was > 10 µM.
At Protease, `COC(=O)N[C@H](C(=O)NN(CCC[C@](Cc1ccccc1)(O[Si](C)(C)C(C)(C)C)C(=O)N[C@H]1c2ccccc2C[C@H]1O[Si](C)(C)C(C)(C)C)Cc1ccc(Br)cc1)C(C)(C)C` showed a Ki of 980 nM. Also, the EC50 in data set [1] was > 10000 nM. Also, the CC50 in data set [2] is > 10 µM.
As to `COC(=O)N[C@H](C(=O)NN(CCC[C@@](O)(Cc1ccccc1)C(=O)N[C@H]1c2ccccc2C[C@H]1O)Cc1ccc(N2CCOCC2)cc1)C(C)(C)C`, on Protease, the affinity, expressed as Ki, was 3.6 nM. Also, in data set [1], the EC50 was determined as 500 nM. In data set [2], the half-maximal cytotoxic concentration (CC50) is > 10 µM.
On the same counts, the results for `COC(=O)N[C@H](C(=O)NN(CCC[C@](Cc1ccccc1)(O[Si](C)(C)C(C)(C)C)C(=O)N[C@H]1c2ccccc2C[C@H]1O)Cc1ccc(Br)cc1)C(C)(C)C` are 190 nM, > 10000 nM and 5.8 µM.
`COC(=O)N[C@H](C(=O)NN(CCC[C@@](O)(Cc1ccccc1)C(=O)N[C@H]1c2ccccc2C[C@H]1O)Cc1ccc(I)cc1)C(C)(C)C`: on Protease, the Ki was 4.5 nM. In addition, the concentration giving a half-maximal response (EC50) in data set [1] stood at 820 nM. Also, the CC50 in data set [2] was > 10 µM.
Take `COC(=O)N[C@H](C(=O)NN(CCC[C@@](O)(Cc1ccccc1)C(=O)N[C@H]1c2ccccc2C[C@H]1O)Cc1ccccc1)C(C)(C)C`: affinity on Protease was put at a Ki of 5.7 nM. Moreover, the midpoint of the response in data set [1], the EC50, lay at 1200 nM. Moreover, the 50% cytotoxic concentration (CC50) in data set [2] is > 10 µM. Further, the apical-to-basolateral permeability (Papp A→B) in data set [3] is < 20 ×10⁻⁶ cm/s.
With `COC(=O)N[C@H](C(=O)NN(CCC[C@@](O)(Cc1ccccc1)C(=O)N[C@H]1c2ccccc2C[C@H]1O)Cc1ccc(-n2ccnc2)cc1)C(C)(C)C`, the Ki on Protease is 3.3 nM. The EC50 in data set [1] is 170 nM. In addition, the CC50 in data set [2] is > 10 µM.
At Protease, `COC(=O)N[C@H](C(=O)NN(CCC[C@@](O)(Cc1ccccc1)C(=O)N[C@H]1c2ccccc2C[C@H]1O)Cc1ccc(C#N)cc1)C(C)(C)C` yielded a Ki of 2.9 nM. The molecule also registered a concentration giving a half-maximal response (EC50) in data set [1] of 1200 nM. Further, the 50% cytotoxic concentration (CC50) in data set [2] was > 10 µM.
At Protease, `COC(=O)N[C@H](C(=O)NN(CCC[C@@](O)(Cc1ccccc1)C(=O)N[C@H]1c2ccccc2C[C@H]1O)Cc1ccc(-c2cn3ccsc3n2)cc1)C(C)(C)C` had an inhibition constant (Ki) of 2.3 nM. Besides, the EC50 in data set [1] amounted to 480 nM. In addition, the cytotoxic concentration (CC50) in data set [2] was > 10 µM.
`COC(=O)N[C@H](C(=O)NN(CCC[C@@](O)(Cc1ccccc1)C(=O)N[C@H]1c2ccccc2C[C@H]1O)Cc1ccc(Cl)cc1)C(C)(C)C` yielded an inhibitory constant (Ki) at Protease of 3.4 nM. In data set [1], this molecule yielded an EC50 of 910 nM. The CC50 in data set [2] is > 10 µM.
The matching figures for `COC(=O)N[C@H](C(=O)NN(CCC[C@@](O)(Cc1ccccc1)C(=O)N[C@H]1c2ccccc2C[C@H]1O)Cc1ccc(N(C)C)cc1)C(C)(C)C`: 4.9 nM, 980 nM and > 10 µM.
On to `COC(=O)N[C@H](C(=O)NN(CCC[C@@](O)(Cc1ccccc1)C(=O)N[C@H]1c2ccccc2C[C@H]1O)Cc1ccc(Br)cc1)C(C)(C)C`, for which, in data set [1], the response was half-maximal at 850 nM (EC50). In data set [2], the 50% cytotoxic concentration (CC50) was > 10 µM. Besides, the apical-to-basolateral permeability (Papp A→B) in data set [3] was > 20 ×10⁻⁶ cm/s.
As for `COC(=O)N[C@H](C(=O)NN(CCC[C@@](O)(Cc1ccccc1)C(=O)N[C@H]1c2ccccc2C[C@H]1O)Cc1ccc(-c2csc(C)n2)cc1)C(C)(C)C`, the inhibition constant Ki at Protease was 3.5 nM. This molecule also returned an EC50 in data set [1] of 510 nM. In data set [2], the 50% cytotoxic concentration (CC50) was > 10 µM.
The molecule `COC(=O)N[C@H](C(=O)NN(CCC[C@@](O)(Cc1ccccc1)C(=O)N[C@H]1c2ccccc2C[C@H]1O)Cc1ccc(-c2nccs2)cc1)C(C)(C)C` returned an inhibitory constant (Ki) at Protease of 2.3 nM. Besides, the EC50 in data set [1] worked out at 210 nM. For the same molecule, the CC50 in data set [2] is > 10 µM. Besides, the Papp A→B in data set [3] is > 20 ×10⁻⁶ cm/s.
`COC(=O)N[C@H](C(=O)NN(CCC[C@@](O)(Cc1ccccc1)C(=O)N[C@H]1c2ccccc2C[C@H]1O)Cc1ccc(-c2cncnc2)cc1)C(C)(C)C` returned an inhibition constant (Ki) on Protease of 2.4 nM. In data set [1], this molecule had an EC50 of 220 nM. Moreover, the CC50 in data set [2] was > 10 µM.
As to `COC(=O)N[C@H](C(=O)NN(CCC[C@@](O)(Cc1ccccc1)C(=O)N[C@H]1c2ccccc2C[C@H]1O)Cc1ccc(-c2ccccn2)cc1)C(C)(C)C`, the affinity on Protease corresponds to a Ki of 2.8 nM. Further, the 50% effective concentration (EC50) in data set [1] is 470 nM. Besides, in data set [2], the CC50 was > 10 µM.
As for `CC(C)(C)NC(=O)[C@@H]1CN(Cc2cccnc2)CCN1C[C@@H](O)C[C@@H](Cc1ccccc1)C(=O)N[C@H]1c2ccccc2C[C@H]1O`, the EC50 in data set [1] is 41 nM.
For `COC(=O)N[C@H](C(=O)NN(CCC[C@@](O)(Cc1ccccc1)C(=O)N[C@H]1c2ccccc2C[C@H]1O)Cc1ccc(-c2ccsc2)cc1)C(C)(C)C`, on Protease, the inhibition constant Ki stood at 10 nM. Further, in data set [1], a half-maximal effect (EC50) was put at 560 nM. Moreover, in data set [2], the CC50 is > 10 µM.
`COC(=O)N[C@H](C(=O)NN(CCC[C@@](O)(Cc1ccccc1)C(=O)N[C@H]1c2ccccc2C[C@H]1O)Cc1ccc(-c2noc(C)n2)cc1)C(C)(C)C` yielded a Ki at Protease of 3.6 nM. Moreover, the midpoint of the response in data set [1], the EC50, lay at 190 nM. Also, the CC50 in data set [2] was > 10 µM.
The matching figures for `COC(=O)N[C@H](C(=O)NN(CCC[C@@](O)(Cc1ccccc1)C(=O)N[C@H]1c2ccccc2C[C@H]1O)CC(C)C)C(C)(C)C`: 6.8 nM, 1800 nM and > 10 µM.
For the molecule `COC(=O)N[C@H](C(=O)NN(CCC[C@@](O)(Cc1ccccc1)C(=O)N[C@H]1c2ccccc2C[C@H]1O)Cc1ccc(F)cc1)C(C)(C)C`, the Ki at Protease worked out at 6.7 nM. This molecule also registered a concentration giving a half-maximal response (EC50) in data set [1] of 980 nM. The CC50 in data set [2] is > 10 µM.
`COC(=O)N[C@H](C(=O)NN(CCC[C@@](O)(Cc1ccccc1)C(=O)N[C@H]1c2ccccc2C[C@H]1O)Cc1ccc(-c2ccncc2)cc1)C(C)(C)C` came in with an inhibition constant (Ki) at Protease of 2.8 nM. A half-maximal effect in data set [1] (EC50) was put at 170 nM. The 50% cytotoxic concentration (CC50) in data set [2] is > 10 µM. Further, the Papp A→B in data set [3] was < 20 ×10⁻⁶ cm/s. For the same molecule, in data set [4], the remaining at 0.5 h was 94%.
As to `COC(=O)N[C@H](C(=O)N[C@@H](Cc1ccccc1)[C@@H](O)CN(Cc1ccc(-c2ccccn2)cc1)NC(=O)[C@@H](NC(=O)OC)C(C)(C)C)C(C)(C)C` [ATAZANAVIR], the Ki on Protease stood at 2.7 nM. The concentration for a half-maximal effect (EC50) in data set [1] came out at 3.9 nM.

For the origin of these results see ChEMBL document CHEMBL1143221, “Two-carbon-elongated HIV-1 protease inhibitors with a tertiary-alcohol-containing transition-state mimic” (J Med Chem, 2008).
